# According to ChEMBL document CHEMBL4513216, “Probing the Open Global Health Chemical Diversity Library for Multistage-Active Starting Points for Next-Generation Antimalarials” (ACS Infect Dis, 2020):
# Assay: Toxicity liver stage against HepG2, at 10uM
# Format: cell-based
# Parameters: test concentration 10 uM, cell line HepG2-A16-CD81EGFP
# Conditions: human, HepG2-A16-CD81EGFP cells; read-out: INHIBITION
# Outline: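 Uninfected HepG2-A16-CD81EGFP cells, 3 × 10^3 per well, 1536-well, plated on prespotted compound at 10 μM final, parasite-free screening media added to match infected plates; puromycin 10 μM positive, DMSO 0.5% negative; run in parallel with 48 h PbLuc assay at 37 °C, 5% CO2; viability by CellTiter-Glo luminescence, normalized to controls.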
row,Structure (SMILES),cytotoxicity at 10 µM
1,Cc1cccc(-c2noc([C@@H]3C[C@@H](O)CN3C3CCOCC3)n2)c1,4.9%
2,CC(C)c1ccc(-n2ncc(C(=O)NCC3COC(C)(C)O3)c2N)cc1 (stereo not given),-0.726%
3,Cc1ccc(-n2ncc(C(=O)NC3CC(C)(C)NC(C)(C)C3)c2N)cc1,-4.2%
4,COCC(=O)N1CCC(=O)N(C2CCCC2)Cc2ccccc21,-5.2%
5,O=C(Nc1ccccn1)C1(n2cnnn2)CCCCC1,-7.03%
6,O=C(CNC(=O)N1CCN(c2cccc(Cl)c2)CC1)Nc1ccccn1,-0.74%
7,COCCn1ccc(=O)c(OCC(=O)Nc2cccc(Cl)c2)c1C,2.16%
8,NC(=O)Cn1c(CO)cnc1SCC(=O)NCc1ccccc1Cl,-4.24%
9,CCNC(=O)N1CCN(c2nc3ccccc3n2C)CC1,0.739%
10,CCOC(=O)CCC(=O)N1CCC(Oc2ncccc2Cl)CC1,-5.57%
11,O=C1CCC2(CCCN(C(=O)Cc3ccccn3)C2)N1 (stereo not given),4%
12,O=C(CC1CC1)N1CCC2(COCc3cnc(-c4ccccc4)nc32)C1 (stereo not given),2.02%
13,COCCNC(=O)Cn1c(-c2ccc(F)cc2)nc(C)c(CCO)c1=O,-15%
14,CC/N=c1\nc(NCC)nc2n1C(O)(Nc1cc(C)ccc1C)CS2 (stereo not given),10.3%
15,Oc1nc(N2CCOCC2)nc2nccc(-c3ccccn3)c12,7.52%
16,O=C1CC(c2ccncc2)c2c(c(C(=O)O)cn2-c2ccc(F)cc2)N1 (stereo not given),10.1%
17,O=C(NC[C@H]1OC[C@@H]2CCN(C(=O)c3ccco3)C[C@@H]21)C1CC1,-6.2%
18,O=C(c1ccco1)N1CCC2(CCOC2)C1 (stereo not given),-3.65%
19,CCN(CC)C(=O)c1nnc2ccc(N3CCOCC3)cc2n1,5.37%
20,Cc1ncc(C(=O)N2CC(C(=O)N3CCOCC3)C2)c(C)n1,3.54%
21,Cn1nc(Cl)cc1C(=O)N1CCC(C(=O)c2nc3ccccc3s2)CC1,3.34%
22,O=C(c1cc[nH]n1)N1CCCC1c1cc(Nc2ccccn2)n[nH]1 (stereo not given),-13.8%
23,CS(=O)(=O)c1cn[nH]c1C1CCCCN1C(=O)c1cnccn1 (stereo not given),-2.13%
24,CN(C)CC(=O)N1C[C@@H]2CC[C@H](Oc3ccccc3)[C@@H]2C1,-26.4%
25,Cc1ncc(CN2CCCC(c3nc4ccccc4n3C(C)C)C2)s1 (stereo not given),-24.9%
26,Cc1cnc(N)c(C(=O)C2CCN(C(=O)c3cnc(C)cn3)CC2)c1,-19.7%
27,O=C(Cc1ccccn1)N1CCC(O)(Cn2ccc3ccncc32)CC1,-5.24%
28,Cc1cc(-c2cnc(NC3CC3)nc2-c2ccco2)on1,-23.2%

row,Structure (SMILES),cytotoxicity at 10 µM
1,Cc1ccc(=O)n(CC2(O)CCN(Cc3cccs3)CC2)n1,-5.72%
2,CNC(=O)c1ccc(C2CN(C(=O)c3c[nH]nc3C)CCO2)nc1 (stereo not given),-19.3%
3,Cc1cc(C)nc(Nc2cccc(C3CCCN(C(C)C)C3)n2)n1 (stereo not given),-19.4%
4,CC(C)(CNC(=O)Nc1ccc(S(=O)(=O)C(F)F)cc1)N1CCOCC1,4.44%
5,Cc1ccc(-n2cc(C(=O)NCc3nnc4n3CCCCC4)nn2)cc1,-3.32%
6,N#Cc1cc(F)ccc1NCc1ccc(Cn2cncn2)cc1,8.75%
7,CCN(CC)S(=O)(=O)NCC(O)c1c(Cl)cccc1Cl (stereo not given),8.66%
8,CCN(CC)C(=O)C1(NCc2nc(C)c(C)o2)CCCCC1,2.5%
9,O=C(NC1(C(=O)O)CCCCC1)C1Cc2ccccc2O1 (stereo not given),10.9%
10,CC1COCCN1C(=O)COc1cccc(Oc2ccccn2)c1 (stereo not given),-5.15%
11,CN(C1CCCCC1)S(=O)(=O)NCC1Cc2ccccc2O1 (stereo not given),4.19%
12,CSc1ncccc1C(=O)NC(C)c1cccc(N2CCOC2=O)c1 (stereo not given),-9.05%
13,CC(C)n1cnnc1CNC(=O)c1cnn(-c2ccccc2)c1,11.9%
14,Cc1nc(-c2ccc(S(=O)(=O)N3CCC=C(F)C3)cc2)co1,13.4%
15,CCN(CC)C1CCN(C(=O)NCc2cccc(-n3ccnc3)c2)C1 (stereo not given),-4.45%
16,Cn1cc(C(=O)CC2CCCN2C(=O)c2ccn3ccnc3c2)cn1 (stereo not given),-5.81%
17,COCC1CCN(CCCc2cccc(OC)c2)CC1,-11%
18,Cc1nn(C)c(C)c1C(=O)NCc1cc(N(C)C)nc2ccccc12,-1.08%
19,CC(NC(=O)c1ccnc(C2CC2)n1)C1(N2CCOCC2)CCCC1 (stereo not given),4.21%
20,CC(C)(C)c1n[nH]c(C2CN(C(=O)c3cc(C4CC4)[nH]n3)CCO2)n1 (stereo not given),-7.2%
21,CC(C)CC(CCO)CNC(=O)N1CCC1(C)C (stereo not given),-3.25%
22,CCOc1ccccc1C(CC(=O)O)NC(C)=O (stereo not given),-4.19%
23,Cc1nn(C)c(C)c1OCC(=O)N1CCC(O)(C(F)(F)F)CC1,-5.09%
24,Cc1ccc(F)c(OC2CCCN(c3cnn(C)c3)C2=O)c1 (stereo not given),-6.43%
25,CC(Cn1cncn1)NC(=O)Nc1ccc(F)cc1OCC1CC1 (stereo not given),4.34%
26,N#CCCN(c1ccccc1)S(=O)(=O)CC1CCCCO1 (stereo not given),-4.69%
27,CC(C)Cc1ccc(S(=O)(=O)NCCCN2CCNC(=O)C2)cc1,-4.36%
